Bioassay records (PubChem)
An excerpt weighted towards active compounds, which were near 5.5% of everything screened.
HSV replic up = increases HSV replication in cells | HSV replication augmentation in cells, fold increase | 220,000 compounds, 0.005% hits | maximum fold increase; in the data active means maximum fold increase above about 1.5; tested in PC3 cells
STAT3 act = activators of IL-6 induced STAT3 signaling | activation (% of control), % at 5.6 µM | 190,000 compounds, 0.91% hits | U3A cells, IL-6 STAT3-luciferase reporter, luminescence; 100% = signal with IL-6 EC80 alone;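 active means activation above the screen-wide mean of compound activation plus 3 SD, cut at about 130% in these data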;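 further: 0% = background luminescence of wells with medium and substrate only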
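Assay system – human STAT1-deficient U3A cells with stable STAT3-luciferase reporter · Also added – IL-6 (33 ng/mL) · Schedule – compound 1 h, then IL-6 6 h at 37 °C · Technique – reporter luminescence signal · Evaluation – % activation versus median of IL-6-stimulated wells · Benchmarks – IL-6-only wells as 100% reference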
STAT1 inh = reduces IFN-gamma driven STAT1 reporter signal. NIH 3T3 STAT1-luciferase reporter, luminescence. inhibition, % at 5.5 µM. 200,000 compounds, 0.35% hits;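 active means inhibition above a set limit, the mean inhibition across all tested compounds plus 3 SD, cut at about 34% in these data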;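 further: 0% = IFN-gamma with DMSO and 100% = IFN-gamma with 300 µM nifuroxazide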
KCC2 mod = KCC2 (human) Cl- transport modulation; 190,000 compounds, 2.2% hits; Q9H2X9; B-score of Tl+ flux slope (higher = more flux/activation; lower = inhibition) at 10 µM; KCC2 cells, thallium flux FluoZin-2 fluorescence;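 active means thallium flux slope and its plate-corrected score both differing from the plate sample mean at a set confidence after two filtering rounds, in either direction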;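 further: slope of fluorescence scaled to starting intensity during 10 to 20 s after thallium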
STAT1 activator = increases IFN-gamma driven STAT1 reporter signal; NIH 3T3 STAT1-luciferase reporter, luminescence; 100% = IFN-gamma alone, no compound; activation (% of control), % at 5.5 µM; 200,000 compounds, 2.6% hits; AID 932;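 active means activation above the screen-wide mean activation plus 3 SD, cut at about 130% in these data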;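 further: raw ratio to IFN-gamma control signal so 100% means no change and 0% no light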
STAT3 inh = inhibitors of IL-6 induced STAT3 signaling | inhibition, % at 5.5 µM | 190,000 compounds, 0.89% hits | U3A cells, IL-6 STAT3-luciferase reporter, luminescence; host cell line lacks STAT1;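 active means inhibition above the mean inhibition across all screened compounds plus 3 SD, cut at about 44% in these data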;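 further: 0% = DMSO only wells and 100% = 100 µM nifuroxazide control wells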
Starred values were filed as active, the others as inactive; i = inactive; · = not tested or not shown.

SMILES	HSV replic up	STAT3 act	STAT1 inh	KCC2 mod	STAT1 activator	STAT3 inh
CC(=O)N1CCc2cc(S(=O)(=O)NCCC3=CCCCC3)ccc21	·	46	17	·	89	65*
CC(C)(C)c1ccc(NC(=O)Nc2ccc(OCC(=O)N3CCOCC3)cc2)cc1	i	95	-38	-0.76	134*	12
CC(=O)Nc1ccc2nc(NC(=O)COc3ccccc3Cl)sc2c1	i	90	-30	-0.79	130*	17
Cc1ccc(OCC(=O)c2cc(C)n(Cc3cccs3)c2C)c([N+](=O)[O-])n1	i	60	43*	-0.9	59	52*
CN(C)/C=N/c1cnc(C(=O)c2ccc(Cl)cc2)n1C	i	103	-50	-0.67	146*	5
COc1ccc(/C=C/C(=O)O/N=C(\N)c2ccccc2)cc1OC	i	96	-41	1.6	137*	7
Cc1ccccc1C(=O)Nc1ccc(N2CCCC2)cc1	i	93	-35	-1.2	131*	13
CCCCC(=O)N/N=C/c1ccc(Sc2cccc3cccnc23)o1	i	114	8	-0.28	92	-20
CSc1ccc(-c2cc(=O)c3ccccc3o2)cc1	i	141*	-37	-1.5	134*	-45
Cc1ccc(-c2nc3ccsc3c(=O)o2)cc1	i	131	-32	-1.8	129*	-35
COC(=O)Cn1ncc(N2C3CC(CC(C)(C)C3)C2C)c(Cl)c1=O (stereo unspecified)	i	100	-15	-0.36	113	0
Cc1ccc(Nc2nc(-c3sc(NC(=O)c4ccco4)nc3C)cs2)cc1	i	135*	-11	0.42	110	-34
O=C(Nc1ccc(F)cc1)C(c1ccccc1)N1CCN(S(=O)(=O)c2ccccc2)CC1 (stereo unspecified)	i	98	18	-2	84	5
CC(C)(C)C(=O)N1CCC(O)(CS(=O)(=O)Cc2ccccc2)CC1	i	109	-4	-1.2	104	-5
CCNC(=S)N/N=C/c1cccc(/C=N/NC(=S)NCC)c1	i	89	-1	-2.3	99	18
CCOc1cc(Cl)c(NC(=O)CC)cc1OCC	i	95	-8	-0.057	107	7
O=C(N/N=C1\C(=O)c2cccc3cccc1c23)c1ccc(O)cc1	i	88	-6	1.7	104	18
CN(c1ccccc1)S(=O)(=O)c1ccc(NC(=O)c2ccco2)cc1	i	97	-37	-0.32	132*	14
CCOc1cc(C2NN=C(c3ccccc3)S2)ccc1OCc1ccc(F)cc1 (stereo unspecified)	i	95	-36	-0.68	133*	7
CCOc1cc(C=O)ccc1OCc1cc(=O)n2cc(C)ccc2n1	i	91	3	0.52	96	15
CON/C=N/C(=S)Nc1ncc(C(F)(F)F)cc1Cl	i	101	1	75*	96	3
Cc1ccc(Nc2nc(N)nc(-c3oc4ccccc4c3C)n2)cc1	i	154*	-61	0.59	156*	-54
Cc1ccc2c(COC(=O)CNC(=O)c3ccccc3)cc(=O)oc2c1	i	101	-4	-1.7	106	-3
CC(NC(=O)C1CCCN(S(=O)(=O)c2cnc[nH]2)C1)c1ccccc1 (stereo unspecified)	i	102	0	-2.4	100	3
N/C(=N\OC(=O)c1ccc(F)cc1)c1ccc(Br)cc1	i	87	-33	0.79	128	19
SMILES	HSV replic up	STAT3 act	STAT1 inh	KCC2 mod	STAT1 activator	STAT3 inh
CCOc1ncccc1C(=O)Nc1ccc(F)c(Cl)c1	i	92	1	0.13	97	15
Cc1ncoc1C(=O)N1CCc2c([nH]c3ccccc23)C1C(C)(C)C (stereo unspecified)	i	133	-2	-1.9	100	-33
COc1ccccc1CN1C(=O)[C@@H]2C(CCC(N)=O)NC3(C(=O)Nc4c3ccc(Cl)c4C)[C@@H]2C1=O (stereo partly specified)	i	120	5	·	96	-18
CC(C)(C)SCCNC(=O)c1ccccc1	i	120	-30	-0.015	139*	-24
CC1CCN(S(=O)(=O)c2ccc3ncn(CC(=O)N4CCN(C)CC4)c(=O)c3c2)CC1	i	103	-8	-0.024	106	8
CC(C)NC(=S)N/N=C/c1cc(Br)ccc1O	i	93	-2	5.9*	101	7
COc1ccc(S(=O)(=O)Nc2cccnc2)cc1	i	·	·	0.27	·	·
Nc1nonc1-c1nc2ccccc2n1Cc1ccc(F)cc1Cl	·	161*	-38	·	135*	-72
CCOC(=O)c1sc2nc3n(c(=O)c2c1C)CCCCC3	·	91	-36	·	133*	18
Cn1c(-c2ccc(Br)o2)nc2ccccc21	i	92	-44	-1.9	140*	11
O=C(CCCc1cccs1)Nc1nc2c(s1)CCCC2	i	133*	-7	0.024	106	-36
Cc1cccn2cc(-c3c[nH]c4ccccc34)nc12	i	140*	-39	-0.09	134*	-37
Clc1ccccc1/C=N/NC1=Nc2cccc3cccc1c23	i	159*	-90	-0.02	180*	-67
CCc1nc2ccccc2c2nc3ccccc3n12	i	86	3	-0.47	97	21
Cc1cccc(Nc2nc(N)nc(CSc3nccn3C)n2)c1	i	109	-40	0.93	136*	-6
O=C(c1ccc(C(=O)N2CCCc3ccccc32)s1)N1CCCc2ccccc21	i	84	-4	·	104	20
CC(C)(C)c1ccc(C(=O)Nc2cccc([N+](=O)[O-])c2)cc1	i	102	-34	0.053	135*	-4
COc1ccc(CNc2ccc(C)c(C)c2)cc1	i	105	-32	0.55	130*	0
Cc1ccc(OCC(=O)NNC(=O)C(=O)NC(C)(C)C)cc1	i	93	-3	13*	102	6
CCOC(=O)c1ccc(NC(=O)/C=C/c2cccs2)cc1	i	95	-51	-1.1	143*	10
Cc1[nH]c2ccccc2c1C(=O)CSC(=S)N1CCCCC1	i	109	-48	-0.11	144*	-7
Cc1cccnc1Nc1nc(-c2ccc(O)cc2O)cs1	i	97	-23	·	121	6
CCC(=O)Nc1ccc(NC(=O)c2cccc(OC)c2)nc1	i	99	-31	-1	129*	5
Cc1ccc(CNCCC2=CCCCC2)cc1	i	109	2	0.39	98	-13
Cc1nn(-c2ccccc2)c(Cl)c1/C=N/Nc1nc2ccccc2n1C	i	96	-49	-0.71	145*	12
C/C(=N\NC(=O)CN1CCN(Cc2ccccc2)CC1)c1cccs1	i	·	·	-0.28	·	·
O=C(O)CCc1nc(-c2cccs2)no1	·	106	4	-0.03	96	-1
